Assay results reported in ChEMBL document CHEMBL1142696, “Design and synthesis of melanocortin peptides with candidacidal and anti-TNF-alpha properties” (2005).
Non-standard residues stand in square brackets, D forms with d. Residues, ends and D or L forms follow the SMILES beside them. d2Nal = N[C@H](Cc1ccc2ccccc2c1)C(=O)O

Tests used:
Candida albicans = test: Inhibition of Candida albicans colony forming units (CFU) at 1e-4 M compound; format: functional
Method in brief: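 Six C. albicans isolates (five clinical, ATCC 24433), grown 48 h at 32 °C in Sabouraud-dextrose broth, washed and held in distilled water. 1 × 10^6 cells exposed to peptide at 10^-4 M final, 2 h at 37 °C; water controls. Diluted, plated on blood agar for 48 h at 37 °C, colonies counted manually. Kill = 100 − (test CFU/control CFU × 100). Triplicates, two independent experiments.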

PBMC = test: Inhibition of tumor necrosis factor alpha release by endotoxin stimulated human peripheral blood mononuclear cells at 1e-4 M; format: functional
Method in brief: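 Human PBMC from five normal donors, isolated by Ficoll-Hypaque density centrifugation, washed in PBS and kept in RPMI 1640 with HEPES, glutamine, 10% FCS and penicillin/streptomycin. Cells at 2.5 × 10^5 per well were held 24 h at 37 °C, 5% CO2 with E. coli 055:B5 endotoxin 1 ng/mL plus peptide 10^-4 M. Supernatant TNF-α measured by immunoassay; % inhibition versus saline control, mean ± SD.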

Row | Compound | Inhibition (Candida albicans) | Inhibition (PBMC)
1 | CC(C)[C@H](NC(=O)[C@H](Cc1ccccc1)NC(=O)[C@H](CCCCN)NC(=O)CNC(=O)[C@H](Cc1c[nH]c2ccccc12)NC(=O)[C@H](CCCN=C(N)N)NC(=O)[C@@H](Cc1ccc2ccccc2c1)NC(=O)[C@H](C)N)C(N)=O | 62.8% | <10%
2 | NC(=O)[C@H](Cc1c[nH]c2ccccc12)NC(=O)[C@H](CCCN=C(N)N)NC(=O)[C@@H](Cc1ccc2ccccc2c1)NC(=O)[C@@H](N)Cc1c[nH]cn1 | 43% | 13.9%
3 | CC(C)[C@H](NC(=O)[C@H](Cc1ccccc1)NC(=O)[C@H](CCCCN)NC(=O)CNC(=O)[C@H](Cc1c[nH]c2ccccc12)NC(=O)[C@H](C)NC(=O)[C@@H](Cc1ccc2ccccc2c1)NC(=O)[C@@H](N)Cc1c[nH]cn1)C(N)=O | 95.7% | 23%
4 | CC(C)[C@H](NC(=O)[C@H](Cc1ccccc1)NC(=O)[C@H](CCCCN)NC(=O)CNC(=O)[C@H](C)NC(=O)[C@H](CCCN=C(N)N)NC(=O)[C@@H](Cc1ccc2ccccc2c1)NC(=O)[C@@H](N)Cc1c[nH]cn1)C(N)=O | 24.9% | 18.1%
5 | CC(C)[C@H](NC(=O)[C@H](Cc1ccccc1)NC(=O)[C@H](CCCCN)NC(=O)CNC(=O)[C@H](Cc1c[nH]c2ccccc12)NC(=O)[C@H](CCCN=C(N)N)NC(=O)[C@H](N)Cc1ccc2ccccc2c1)C(N)=O | 51.4% | <10%
6 | CC(C)[C@H](NC(=O)[C@H](Cc1ccccc1)NC(=O)[C@H](CCCCN)NC(=O)CN)C(N)=O (H-GKFV-NH2) | 5% | <10%
7 | CC(C)[C@H](NC(=O)[C@H](Cc1ccccc1)NC(=O)[C@H](CCCCN)NC(=O)CNC(=O)[C@H](Cc1c[nH]c2ccccc12)NC(=O)[C@H](CCCN=C(N)N)NC(=O)[C@H](C)NC(=O)[C@@H](N)Cc1c[nH]cn1)C(N)=O (H-HARWGKFV-NH2) | 49.9% | <10%
8 | CC(C)[C@H](NC(=O)[C@H](Cc1ccccc1)NC(=O)[C@H](CCCCN)NC(=O)CNC(=O)[C@H](Cc1c[nH]c2ccccc12)NC(=O)[C@H](CCCNC(=N)N)NC(=O)[C@H](Cc1ccccc1)NC(=O)[C@@H](N)Cc1cnc[nH]1)C(N)=O (H-HFRWGKFV-NH2) | 90.8% | <10%
9 | CC(C)[C@H](NC(=O)[C@@H]1CCCN1C(=O)[C@H](CCCCN)NC(=O)CNC(=O)[C@H](Cc1c[nH]c2ccccc12)NC(=O)[C@H](CCCN=C(N)N)NC(=O)[C@H](Cc1ccccc1)NC(=O)[C@@H](N)Cc1c[nH]cn1)C(N)=O (H-HFRWGKPV-NH2) | 59.4% | 12.3%
10 | CC(C)[C@H](NC(=O)[C@H](Cc1ccccc1)NC(=O)[C@H](CCCCN)NC(=O)CNC(=O)[C@H](Cc1c[nH]c2ccccc12)NC(=O)[C@H](CCCN=C(N)N)NC(=O)[C@@H](Cc1ccc2ccccc2c1)NC(=O)[C@@H](N)Cc1c[nH]cn1)C(N)=O (H-H[d2Nal]RWGKFV-NH2) | 99.8% | 18.7%
11 | CC(C)[C@H](NC(=O)[C@@H]1CCCN1C(=O)[C@H](CCCCN)NC(=O)CNC(=O)[C@H](Cc1c[nH]c2ccccc12)NC(=O)[C@H](CCCN=C(N)N)NC(=O)[C@@H](Cc1ccc2ccccc2c1)NC(=O)[C@@H](N)Cc1c[nH]cn1)C(N)=O (H-H[d2Nal]RWGKPV-NH2) | 95.3% | 41.8%
12 | CC(C)[C@H](NC(=O)[C@H](Cc1ccccc1)NC(=O)[C@@H](N)CCCCN)C(N)=O (H-Lys-Phe-Val-NH2) | 2.7% | <10%
13 | CC(C)[C@H](NC(=O)[C@H](Cc1ccccc1)NC(=O)[C@H](CCCCN)NC(=O)CNC(=O)[C@H](Cc1c[nH]c2ccccc12)NC(=O)[C@@H](N)CCCN=C(N)N)C(N)=O (H-RWGKFV-NH2) | 19.3% | <10%
14 | CC(C)[C@H](NC(=O)[C@H](Cc1ccccc1)NC(=O)[C@H](CCCCN)NC(=O)CNC(=O)[C@@H](N)Cc1c[nH]c2ccccc12)C(N)=O (H-WGKFV-NH2) | 5.7% | <10%
